Reference: ChEMBL document CHEMBL4400518, “Synthesis, antimicrobial and cytotoxic activities, and molecular docking studies of N-arylsulfonylindoles containing an aminoguanidine, a semicarbazide, and a thiosemicarbazide moiety” (Eur J Med Chem, 2019)
Converted amounts (≈) assume the structure as drawn.

Experiments:
Staphylococcus aureus [1] = assay: Antibacterial activity against Staphylococcus aureus CMCC(B) 26003 measured after 24 hrs by ELISA; format: functional; conditions: CMCC(B) 26003, 24 h
Summary of the method: (§1)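 Broth microdilution MIC. Mid-log bacteria in MHB or TSB diluted 1000-fold, inoculated at 10^5 CFU/mL. Compounds added from DMSO stocks; final DMSO at most 0.05%. Incubation 24 h at 37 °C. Growth read as absorbance at 630 nm. MIC taken as the lowest concentration giving complete growth inhibition. Three independent experiments.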

Staphylococcus aureus [2] = assay: Antibacterial activity against Staphylococcus aureus CMCC 25923 measured after 24 hrs by ELISA; format: functional; conditions: CMCC 25923, 24 h; summary of the method: as §1
Streptococcus pyogenes = assay: Antibacterial activity against Streptococcus pyogenes CMCC 32067 measured after 24 hrs by ELISA; format: functional; conditions: CMCC 32067, 24 h; summary of the method: as §1
Streptococcus pneumoniae = assay: Antibacterial activity against Streptococcus pneumoniae CMCC 31968 measured after 24 hrs by ELISA; format: functional; conditions: CMCC 31968, 24 h
Enterococcus faecalis = assay: Antibacterial activity against Enterococcus faecalis CMCC 29212 measured after 24 hrs by ELISA; format: functional; conditions: CMCC 29212, 24 h; summary of the method: as §1
Bacillus subtilis = assay: Antibacterial activity against Bacillus subtilis CMCC 63501 measured after 24 hrs by ELISA; format: functional; conditions: CMCC 63501, 24 h; summary of the method: as §1
Escherichia coli [3] = assay: Antibacterial activity against Escherichia coli CMCC 25922 measured after 24 hrs by ELISA; format: functional; conditions: CMCC 25922, 24 h; summary of the method: as §1
Escherichia coli [4] = assay: Antibacterial activity against Escherichia coli CMCC 44568 measured after 24 hrs by ELISA; format: functional; conditions: CMCC 44568, 24 h; summary of the method: as §1
Pseudomonas aeruginosa [5] = assay: Antibacterial activity against Pseudomonas aeruginosa CMCC 27853 measured after 24 hrs by ELISA; format: functional; conditions: CMCC 27853, 24 h; summary of the method: as §1
Pseudomonas aeruginosa [6] = assay: Antibacterial activity against Pseudomonas aeruginosa CMCC 10104 measured after 24 hrs by ELISA; format: functional; conditions: CMCC 10104, 24 h; summary of the method: as §1
Staphylococcus aureus [7] = assay: Antibacterial activity against methicillin-resistant Staphylococcus aureus ATCC 43300 measured after 24 hrs by ELISA; format: functional; conditions: ATCC 43300, 24 h
Summary of the method: (§2)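 Broth serial dilution MIC. Mid-log bacteria in Mueller-Hinton or Tryptone Soya broth, diluted 1000-fold and inoculated at 10^5 CFU/mL. Compounds from DMSO stock, final DMSO ≤0.05%. Incubated 24 h at 37 °C; growth read as absorbance at 630 nm. MIC is the lowest concentration giving complete growth inhibition. Three independent experiments.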

Staphylococcus aureus [8] = assay: Antibacterial activity against methicillin-resistant Staphylococcus aureus ATCC 33591 measured after 24 hrs by ELISA; format: functional; conditions: ATCC 33591, 24 h; summary of the method: as §2
Escherichia coli [9] = assay: Antibacterial activity against multidrug-resistant Escherichia coli ATCC BAA-196 measured after 24 hrs by ELISA; format: functional; conditions: ATCC BAA-196, 24 h; summary of the method: as §2
Pseudomonas aeruginosa [10] = assay: Antibacterial activity against multidrug-resistant Pseudomonas aeruginosa ATCC BAA-2111 measured after 24 hrs by ELISA; format: functional; conditions: ATCC BAA-2111, 24 h; summary of the method: as §2
[11] = Cytotoxicity against human A590 cells measured after 48 hrs by CCK8 assay; format: functional, cell-based
Summary of the method: (§3)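 Cells kept in DMEM with 10% FBS and penicillin-streptomycin at 37 °C, 5% CO2. About 1×10^4 cells per well attached for 24 h, then exposed for 48 h to 0.3, 1, 3, 10, 30 and 100 µmol/L of compound, in triplicate wells. CCK-8 added for 3 h, OD read at 450 nm. IC50 is the concentration inhibiting growth by 50%.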

SGC-7901 = assay: Cytotoxicity against human SGC7901 cells measured after 48 hrs by CCK8 assay; format: functional, cell-based; conditions: SGC-7901, 48 h; summary of the method: as §3
HEK-293T = assay: Cytotoxicity against HEK293T cells measured after 48 hrs by CCK8 assay; format: cell-based; conditions: Homo sapiens; summary of the method: as §3
[12] = Selectivity index, ratio of IC50 for HEK293T cells to MIC for Staphylococcus aureus CMCC(B) 26003; format: toxicity; conditions: human, read-out: Selectivity Index
[13] = Selectivity index, ratio of IC50 for HEK293T cells to MIC for Staphylococcus aureus CMCC 25923; format: toxicity; conditions: human, read-out: Selectivity Index
[14] = Selectivity index, ratio of IC50 for HEK293T cells to MIC for Streptococcus pyogenes CMCC 32067; format: toxicity; conditions: human, read-out: Selectivity Index
[15] = Selectivity index, ratio of IC50 for HEK293T cells to MIC for Streptococcus pneumoniae CMCC 31968; format: toxicity; conditions: human, read-out: Selectivity Index
[16] = Selectivity index, ratio of IC50 for HEK293T cells to MIC for Enterococcus faecalis CMCC 29212; format: toxicity; conditions: human, read-out: Selectivity Index
[17] = Selectivity index, ratio of IC50 for HEK293T cells to MIC for Bacillus subtilis CMCC 63501; format: toxicity; conditions: human, read-out: Selectivity Index
[18] = Selectivity index, ratio of IC50 for HEK293T cells to MIC for Escherichia coli CMCC 25922; format: toxicity; conditions: human, read-out: Selectivity Index
[19] = Selectivity index, ratio of IC50 for HEK293T cells to MIC for Escherichia coli CMCC 44568; format: toxicity; conditions: human, read-out: Selectivity Index
[20] = Selectivity index, ratio of IC50 for HEK293T cells to MIC for Pseudomonas aeruginosa CMCC 27853; format: toxicity; conditions: human, read-out: Selectivity Index
[21] = Selectivity index, ratio of IC50 for HEK293T cells to MIC for Pseudomonas aeruginosa CMCC 10104; format: toxicity; conditions: human, read-out: Selectivity Index
[22] = Selectivity index, ratio of IC50 for HEK293T cells to MIC for methicillin-resistant Staphylococcus aureus ATCC 43300; format: toxicity; conditions: human, read-out: Selectivity Index
[23] = Selectivity index, ratio of IC50 for HEK293T cells to MIC for methicillin-resistant Staphylococcus aureus ATCC 33591; format: toxicity; conditions: human, read-out: Selectivity Index
[24] = Selectivity index, ratio of IC50 for HEK293T cells to MIC for multidrug-resistant Escherichia coli ATCC BAA-196; format: toxicity; conditions: human, read-out: Selectivity Index
[25] = Selectivity index, ratio of IC50 for HEK293T cells to MIC for multidrug-resistant Pseudomonas aeruginosa ATCC BAA-2111; format: toxicity; conditions: human, read-out: Selectivity Index

SMILES | MIC (Staphylococcus aureus [1]) | MIC (Staphylococcus aureus [2]) | MIC (Streptococcus pyogenes) | MIC (Streptococcus pneumoniae) | MIC (Enterococcus faecalis) | MIC (Bacillus subtilis) | MIC (Escherichia coli [3]) | MIC (Escherichia coli [4]) | MIC (Pseudomonas aeruginosa [5]) | MIC (Pseudomonas aeruginosa [6]) | MIC (Staphylococcus aureus [7]) | MIC (Staphylococcus aureus [8]) | MIC (Escherichia coli [9]) | MIC (Pseudomonas aeruginosa [10]) | IC50 [11] | IC50 (SGC-7901) | IC50 (HEK-293T) | selectivity ratio [12] | selectivity ratio [13] | selectivity ratio [14] | also measured
CC/C(=N/NC(=N)N)c1cn(S(=O)(=O)c2ccc(C)cc2)c2ccc(Br)cc12 | 4.34 µM (≈ 2.01 µg/mL) | 2.17 µM (≈ 1 µg/mL) | 139 µM (≈ 64.2 µg/mL) | 1.08 µM (≈ 0.499 µg/mL) | 4.34 µM (≈ 2.01 µg/mL) | 2.17 µM (≈ 1 µg/mL) | 34.7 µM (≈ 16 µg/mL) | 4.34 µM (≈ 2.01 µg/mL) | > 278 µM | > 278 µM | 2.17 µM (≈ 1 µg/mL) | 2.17 µM (≈ 1 µg/mL) | 8.68 µM (≈ 4.01 µg/mL) | > 69.4 µM | 2.33 µM | 3.92 µM | 57.6 µM | 13.3 | 13.3 | 0.42 | selectivity ratio [15]: 53.4; selectivity ratio [16]: 13.3; selectivity ratio [17]: 26.6; selectivity ratio [18]: 1.66; selectivity ratio [19]: 13.3; selectivity ratio [20]: < 0.21; selectivity ratio [21]: < 0.21; selectivity ratio [22]: 26.6; selectivity ratio [23]: 26.6; selectivity ratio [24]: 6.64; selectivity ratio [25]: < 0.83
Cc1ccc(S(=O)(=O)n2cc(/C=N\NC(=N)N)c3ccccc32)cc1 | 11.3 µM (≈ 4.01 µg/mL) | 11.3 µM (≈ 4.01 µg/mL) | > 361 µM | 2.82 µM (≈ 1 µg/mL) | 45.1 µM (≈ 16 µg/mL) | 5.64 µM (≈ 2 µg/mL) | 11.3 µM (≈ 4.01 µg/mL) | 11.3 µM (≈ 4.01 µg/mL) | 45.1 µM (≈ 16 µg/mL) | 11.3 µM (≈ 4.01 µg/mL) | 2.82 µM (≈ 1 µg/mL) | 5.63 µM (≈ 2 µg/mL) | 11.3 µM (≈ 4.01 µg/mL) | 11.3 µM (≈ 4.01 µg/mL) | 12.2 µM | 2.12 µM | 86.7 µM | 7.68 | 7.68 | < 0.24 | selectivity ratio [15]: 30.7; selectivity ratio [16]: 1.92; selectivity ratio [17]: 15.4; selectivity ratio [18]: 7.68; selectivity ratio [19]: 7.68; selectivity ratio [20]: 1.92; selectivity ratio [21]: 7.68; selectivity ratio [22]: 30.7; selectivity ratio [23]: 15.4; selectivity ratio [24]: 7.67; selectivity ratio [25]: 7.67
COc1c(N2CCNC(C)C2)c(F)cc2c(=O)c(C(=O)O)cn(C3CC3)c12 (centres undefined) [GATIFLOXACIN] | 0.33 µM (≈ 0.124 µg/mL) | 0.33 µM (≈ 0.124 µg/mL) | > 341 µM | > 341 µM | 2.67 µM (≈ 1 µg/mL) | 5.33 µM (≈ 2 µg/mL) | 0.33 µM (≈ 0.124 µg/mL) | 0.33 µM (≈ 0.124 µg/mL) | 5.33 µM (≈ 2 µg/mL) | 5.33 µM (≈ 2 µg/mL) | 1.33 µM (≈ 0.499 µg/mL) | 0.67 µM (≈ 0.252 µg/mL) | 1.33 µM (≈ 0.499 µg/mL) | 2.66 µM (≈ 0.999 µg/mL) | – | – | – | – | – | – | –
CC1(C)S[C@@H]2[C@H](NC(=O)Cc3ccccc3)C(=O)N2[C@H]1C(=O)O [PENICILLIN G] | 0.37 µM (≈ 0.124 µg/mL) | 0.37 µM (≈ 0.124 µg/mL) | > 383 µM | > 383 µM | 383 µM (≈ 128 µg/mL) | 383 µM (≈ 128 µg/mL) | 383 µM (≈ 128 µg/mL) | > 383 µM | > 383 µM | 95.8 µM (≈ 32 µg/mL) | 95.8 µM (≈ 32 µg/mL) | > 95.8 µM | – | – | – | – | – | – | – | – | –
C/C(=N/NC(=N)N)c1cn(S(=O)(=O)c2ccc(C)cc2)c2ccccc12 | 10.8 µM (≈ 4 µg/mL) | 5.42 µM (≈ 2 µg/mL) | 21.7 µM (≈ 8.01 µg/mL) | 2.71 µM (≈ 1 µg/mL) | 43.4 µM (≈ 16 µg/mL) | 10.8 µM (≈ 4 µg/mL) | 21.7 µM (≈ 8.01 µg/mL) | 10.8 µM (≈ 4 µg/mL) | 347 µM (≈ 128 µg/mL) | 10.8 µM (≈ 4 µg/mL) | 5.42 µM (≈ 2 µg/mL) | 5.42 µM (≈ 2 µg/mL) | 10.8 µM (≈ 4 µg/mL) | > 86.7 µM | 2.68 µM | 2.38 µM | 53 µM | 4.89 | 9.78 | 2.44 | selectivity ratio [15]: 19.6; selectivity ratio [16]: 1.22; selectivity ratio [17]: 4.89; selectivity ratio [18]: 2.44; selectivity ratio [19]: 4.89; selectivity ratio [20]: 0.15; selectivity ratio [21]: 4.89; selectivity ratio [22]: 9.78; selectivity ratio [23]: 9.78; selectivity ratio [24]: 4.89; selectivity ratio [25]: < 0.61
